From ChEMBL document CHEMBL1287740, “Synthesis and bio-evaluation of alkylaminoaryl phenyl cyclopropyl methanones as antitubercular and antimalarial agents” (Bioorg Med Chem, 2010)
Values after ≈ are worked out from the molar mass of the structure shown. Active and inactive are the calls of the source. No cut-off for these calls is given here.

Key:
[1] = test system: Mycobacterium tuberculosis; test: Antimicrobial activity against Mycobacterium tuberculosis H37Rv after 30 days by agar microdilution method; type: functional
In short: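 Twofold dilutions of compound in DMSO incorporated into Middlebrook 7H10 medium with OADC supplement in slanted tubes, preincubated 37 °C for 24 h, then streaked with H37Rv harvested from L-J medium into 0.85% saline with 0.05% Tween-80 (5 × 10^5 bacilli per tube). Incubated at 37 °C; MIC = lowest concentration giving complete inhibition of colonies versus drug-free control.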

Plasmodium falciparum [2] = test: Antimalarial activity against Plasmodium falciparum 3D7 assessed as maturation of schizonts after 24 to 32 hrs by microdilution method; type: functional
In short: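 P. falciparum 3D7 (chloroquine sensitive); twofold serial dilutions in complete RPMI 1640 from 10 mg/ml DMSO stocks, parasitized RBCs added (final hematocrit 3–4%, 1.0–2.0% parasitaemia, >95% rings). Incubated 24–32 h at 37 °C with 5% CO2. Thin smears stained with 15% Giemsa; schizont maturation scored against controls to give MIC.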

Plasmodium falciparum [3] = test: Antimalarial activity against Plasmodium falciparum 3D7 assessed as radiolabeled hypoxanthine uptake after 48 hrs by scintillation counting; type: functional, organism-based; conditions: 3D7, 48 h
In short: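 Chloroquine-sensitive P. falciparum 3D7 asynchronous culture at 0.5% parasitaemia and 1.5% hematocrit, exposed to compounds for 24 h at 37 °C in CO2. Radiolabelled hypoxanthine (0.5 µCi/well) then added and incubation continued 48 h. Cells harvested onto filter paper, and radioactivity counted by scintillation β-counter. IC50 derived from hypoxanthine uptake.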

[4] = Cytotoxicity against african green monkey Vero cells after 72 hrs; type: cell-based; conditions: chlorocebus sabaeus
In short: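 Vero (C1008 monkey kidney) cells grown in MEM + 15% FBS, 5% CO2, 37 °C. Trypsinized cells at 1 × 10^5 cells/ml seeded and allowed to adhere overnight, then exposed to serial compound dilutions for 72 h. Resazurin added and fluorescence read after 4 h.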

[5] = Selectivity index, ratio of CC50 for african green monkey (Cercopithecus aethiops) Vero cells to IC50 for Plasmodium falciparum 3D7; type: functional
In short: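 Ratio of Vero CC50 (resazurin fluorescence after 72 h exposure) to P. falciparum 3D7 IC50 (radiolabelled hypoxanthine uptake; 24 h compound exposure, then 48 h with label).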

Mycolicibacterium aurum [6] = test: Inhibition of type II fatty acid biosynthesis pathway in Mycobacterium aurum at 25 uM after 12 hrs by lacZ reporter assay relative to untreated control; type: functional
In short: (§1)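 Recombinant M. aurum lacZ reporter strains (kasA promoter or hsp60 promoter) grown in Sauton's medium with kanamycin at 37 °C to 0.5 OD600, diluted to 0.04–0.05 OD, equilibrated 2 h, then treated 12 h at 37 °C (10, 25, 50, 75 µM). Cells sonicated in PBS pH 7.2 and protein normalized by Bradford. β-gal measured with ONPG (4 mg/ml), 30 min at 37 °C, stopped with Na2CO3, OD 410 nm. Triplicates, relative to untreated control.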

Mycolicibacterium aurum [7] = test: Inhibition of type II fatty acid biosynthesis pathway in Mycobacterium aurum at 50 uM after 12 hrs by lacZ reporter assay relative to untreated control; type: functional; in short: as §1
Mycolicibacterium aurum [8] = test: Inhibition of type II fatty acid biosynthesis pathway in recombinant Mycobacterium aurum carrying hsp60 promoter assessed as beta-galactosidase activity at 10 to 50 uM after 12 hrs by lacZ reporter assay relative to untreated control; type: functional, organism-based; in short: as §1
Mycolicibacterium aurum [9] = test: Inhibition of type II fatty acid biosynthesis pathway in recombinant Mycobacterium aurum carrying hsp60 promoter assessed as beta-galactosidase activity at 14 uM after 12 hrs by lacZ reporter assay relative to untreated control; type: functional, organism-based
Mycolicibacterium aurum [10] = test: Inhibition of type II fatty acid biosynthesis pathway in Mycobacterium aurum at 10 to 50 uM after 12 hrs by lacZ reporter assay relative to untreated control; type: functional, organism-based; in short: as §1
Mycolicibacterium aurum [11] = test: Inhibition of type II fatty acid biosynthesis pathway in Mycobacterium aurum assessed as cell viability at 10 to 50 uM after 12 hrs by lacZ reporter assay relative to untreated control; type: functional, organism-based
In short: (§2)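 M. aurum (recombinant reporter strains) grown in Sauton's medium with 0.05% Tween-80 and kanamycin to 0.6 OD600, diluted to 0.05 OD. 1 × 10^5 cells inoculated into 5 ml medium with varying compound concentrations, grown 12 h at 37 °C with shaking. Viable cells counted by 10-fold serial dilution plating on nutrient agar-Tween-kanamycin. % inhibition calculated with untreated colony count taken as 100%.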

Mycolicibacterium aurum [12] = test: Inhibition of type II fatty acid biosynthesis pathway in recombinant Mycobacterium aurum carrying hsp60 promoter assessed as cell viability at 10 to 50 uM after 12 hrs by lacZ reporter assay relative to untreated control; type: functional, organism-based; in short: as §2
Mycolicibacterium aurum [13] = test: Inhibition of type II fatty acid biosynthesis pathway in recombinant Mycobacterium aurum carrying hsp60 promoter assessed as cell viability at 10 uM after 12 hrs by lacZ reporter assay relative to untreated control; type: functional; in short: as §2
Mycolicibacterium aurum [14] = test: Inhibition of type II fatty acid biosynthesis pathway in recombinant Mycobacterium aurum carrying hsp60 promoter assessed as cell viability at 25 uM after 12 hrs by lacZ reporter assay relative to untreated control; type: functional; in short: as §2
Mycolicibacterium aurum [15] = test: Inhibition of type II fatty acid biosynthesis pathway in recombinant Mycobacterium aurum carrying hsp60 promoter assessed as cell viability at 50 uM after 12 hrs by lacZ reporter assay relative to untreated control; type: functional; in short: as §2
Mycolicibacterium aurum [16] = test: Inhibition of type II fatty acid biosynthesis pathway in recombinant Mycobacterium aurum carrying hsp60 promoter assessed as cell viability at 75 uM after 12 hrs by lacZ reporter assay relative to untreated control; type: functional; in short: as §2

Compound | MIC [1] | MIC (Plasmodium falciparum [2]) [mg/L] | IC50 (Plasmodium falciparum [3]) [mg/L] | CC50 at 72 h [4] [mg/L] | Ratio CC50/IC50 [5] | inhibition at 25 µM (Mycolicibacterium aurum [6]) [%] | inhibition at 50 µM (Mycolicibacterium aurum [7]) [%] | inhibition (Mycolicibacterium aurum [6]) | inhibition (Mycolicibacterium aurum [8]) | inhibition (Mycolicibacterium aurum [9]) | inhibition (Mycolicibacterium aurum [10]) | inhibition (Mycolicibacterium aurum [11]) | inhibition (Mycolicibacterium aurum [12]) | inhibition at 10 µM (Mycolicibacterium aurum [13]) [%] | inhibition at 25 µM (Mycolicibacterium aurum [14]) [%] | inhibition at 50 µM (Mycolicibacterium aurum [15]) [%] | inhibition at 75 µM (Mycolicibacterium aurum [16]) [%]
O=C(c1ccc(N2CCN(c3cccc(Cl)c3Cl)CC2)cc1)C1CC1c1ccc(Cl)cc1 (stereo not drawn) | 12.5 mg/L (≈ 25.7 µM) | 50 (≈ 103 µM) | 8.82 (≈ 18.2 µM) | 383 (≈ 788 µM) | 43.38 | 15.7 | 31.8 | – | – | – | – | – | – | – | – | – | –
O=C(/C=C/c1ccc(Cl)cc1)c1ccc(N2CCOCC2)cc1 | 6.25 mg/L (≈ 19.1 µM) | 50 (≈ 153 µM) | 4.86 (≈ 14.8 µM) | 35.6 (≈ 109 µM) | 7.33 | 47.1 | 42.9 | – | – | – | – | – | – | – | – | – | –
CCCCNc1ccc(C(=O)C2CC2c2ccc(Cl)cc2)cc1 (stereo not drawn) | 12.5 mg/L (≈ 38.1 µM) | 0.6 (≈ 1.83 µM) | 0.33 (≈ 1.01 µM) | 316 (≈ 965 µM) | 958.69 | 39.5 | 60.9 | – | – | – | – | – | – | – | – | – | –
CN1CCN(c2ccc(C(=O)/C=C/c3ccc(Cl)cc3)cc2)CC1 | 3.12 mg/L (≈ 9.15 µM) | 50 (≈ 147 µM) | 11.8 (≈ 34.6 µM) | 102 (≈ 301 µM) | 8.69 | 13.6 | 14.7 | – | – | – | – | – | – | – | – | – | –
O=C(c1ccc(NCCn2cnc3ccccc32)cc1)C1CC1c1ccc(Cl)cc1 (stereo not drawn) | 12.5 mg/L (≈ 30.1 µM) | 2 (≈ 4.81 µM) | 0.74 (≈ 1.78 µM) | 285 (≈ 686 µM) | 385.45 | 1.03 | 16.9 | – | – | – | – | – | – | – | – | – | –
COc1ccc(C2CC2C(=O)c2ccc(N3CCN(C)CC3)cc2)cc1OC (stereo not drawn) | > 12.5 mg/L | 50 (≈ 131 µM) | 2.09 (≈ 5.49 µM) | 77.8 (≈ 205 µM) | 37.23 | – | – | – | – | – | – | – | – | – | – | – | –
CN1CCN(c2ccc(C(=O)C3CC3c3ccc(Cl)cc3)cc2)CC1 (stereo not drawn) | 6.25 mg/L (≈ 17.6 µM) | 10 (≈ 28.2 µM) | 0.54 (≈ 1.52 µM) | 82.1 (≈ 231 µM) | 151.96 | – | 0.17 | inactive | – | – | – | – | – | – | – | – | –
O=C(/C=C/c1ccc(Cl)cc1)c1ccc(NCc2ccco2)cc1 | 12.5 mg/L (≈ 37 µM) | 10 (≈ 29.6 µM) | 0.76 (≈ 2.25 µM) | 404 (≈ 1200 µM) | 531.62 | – | – | – | – | – | – | – | – | – | – | – | –
CCCCCCCCCCCCNc1ccc(C(=O)C2CC2c2ccc(Cl)cc2)cc1 (stereo not drawn) | Insoluble | > 50 | 10.4 (≈ 23.6 µM) | 386 (≈ 876 µM) | 37.08 | 27 | 32.7 | – | – | – | – | – | – | – | – | – | –
O=C(c1ccc(N2CCCC2)cc1)C1CC1c1ccc(Cl)cc1 (stereo not drawn) | 12.5 mg/L (≈ 38.4 µM) | > 50 | 9.75 (≈ 29.9 µM) | 431 (≈ 1320 µM) | 44.26 | – | – | – | – | – | – | – | – | – | – | – | –
CCCCCCCCNc1ccc(C(=O)C2CC2c2ccc(Cl)cc2)cc1 (stereo not drawn) | > 12.5 mg/L | 10 (≈ 26 µM) | 2.13 (≈ 5.55 µM) | 214 (≈ 558 µM) | 100.53 | 30.2 | 23.9 | – | – | – | – | – | – | – | – | – | –
CCCCCCCC/C=C\CCCCCCCCNc1ccc(C(=O)C2CC2c2ccc(Cl)cc2)cc1 (stereo not drawn) | 12.5 mg/L (≈ 23.9 µM) | > 50 | 75.1 (≈ 144 µM) | 393 (≈ 753 µM) | 5.24 | – | – | – | – | – | – | – | – | – | – | – | –
COc1ccc(CNc2ccc(C(=O)C3CC3c3ccc(Cl)cc3)cc2)cc1OC (stereo not drawn) | > 12.5 mg/L | 10 (≈ 23.7 µM) | 8 (≈ 19 µM) | 422 (≈ 1000 µM) | 52.73 | – | – | – | – | – | – | – | – | – | – | – | –
O=C(c1ccc(N2CCOCC2)cc1)C1CC1c1ccc(Cl)cc1 (stereo not drawn) | > 12.5 mg/L | 10 (≈ 29.3 µM) | 3.02 (≈ 8.83 µM) | 453 (≈ 1320 µM) | 149.92 | 29.8 | 3.81 | – | – | – | – | – | – | – | – | – | –
CN(C)CCCNc1ccc(C(=O)/C=C/c2ccc(Cl)cc2)cc1 | – | 1.56 (≈ 4.55 µM) | 0.64 (≈ 1.87 µM) | 5.92 (≈ 17.3 µM) | 9.25 | 83.4 | 88.1 | – | inactive | inactive | Dose-dependent effect | Dose-dependent effect | Dose-dependent effect | 18.8 | 85.4 | 88.7 | 99.6
